Test [1] has as its target Tyrosine-protein kinase ABL2 (Homo sapiens) (UniProt P42684). Briefly: Inhibition of human recombinant ABL2 at 40 nM in presence of ATP by radiometric assay relative to control. The method, boiled down: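 Panel of 327 recombinant human kinases in radiometric activity assays, each screened in duplicate at a single inhibitor concentration; percent activity remaining relative to vehicle control, percent inhibition taken as 100 minus activity remaining.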

For test [2], the target named is Cyclin-dependent kinase 9 (Homo sapiens) (UniProt P50750). In words: Inhibition of human recombinant CDK9 at 40 nM in presence of ATP by radiometric assay relative to control.
Chain of Cyclin-dependent kinase 9 (Homo sapiens) (P50750 whole entry): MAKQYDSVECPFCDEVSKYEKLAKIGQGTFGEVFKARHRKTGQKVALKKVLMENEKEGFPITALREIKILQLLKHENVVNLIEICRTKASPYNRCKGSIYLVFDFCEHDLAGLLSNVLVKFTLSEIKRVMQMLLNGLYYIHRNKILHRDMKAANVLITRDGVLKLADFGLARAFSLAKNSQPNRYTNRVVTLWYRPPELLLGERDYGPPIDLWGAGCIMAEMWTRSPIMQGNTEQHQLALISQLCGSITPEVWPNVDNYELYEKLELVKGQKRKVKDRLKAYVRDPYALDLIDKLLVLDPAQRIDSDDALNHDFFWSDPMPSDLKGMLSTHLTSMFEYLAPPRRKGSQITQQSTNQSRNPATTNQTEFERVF
Test [3] has as its target T1, Inhibitor of nuclear factor kappa-B kinase subunit epsilon (Homo sapiens) (UniProt Q14164).
T1 sequence (whole entry): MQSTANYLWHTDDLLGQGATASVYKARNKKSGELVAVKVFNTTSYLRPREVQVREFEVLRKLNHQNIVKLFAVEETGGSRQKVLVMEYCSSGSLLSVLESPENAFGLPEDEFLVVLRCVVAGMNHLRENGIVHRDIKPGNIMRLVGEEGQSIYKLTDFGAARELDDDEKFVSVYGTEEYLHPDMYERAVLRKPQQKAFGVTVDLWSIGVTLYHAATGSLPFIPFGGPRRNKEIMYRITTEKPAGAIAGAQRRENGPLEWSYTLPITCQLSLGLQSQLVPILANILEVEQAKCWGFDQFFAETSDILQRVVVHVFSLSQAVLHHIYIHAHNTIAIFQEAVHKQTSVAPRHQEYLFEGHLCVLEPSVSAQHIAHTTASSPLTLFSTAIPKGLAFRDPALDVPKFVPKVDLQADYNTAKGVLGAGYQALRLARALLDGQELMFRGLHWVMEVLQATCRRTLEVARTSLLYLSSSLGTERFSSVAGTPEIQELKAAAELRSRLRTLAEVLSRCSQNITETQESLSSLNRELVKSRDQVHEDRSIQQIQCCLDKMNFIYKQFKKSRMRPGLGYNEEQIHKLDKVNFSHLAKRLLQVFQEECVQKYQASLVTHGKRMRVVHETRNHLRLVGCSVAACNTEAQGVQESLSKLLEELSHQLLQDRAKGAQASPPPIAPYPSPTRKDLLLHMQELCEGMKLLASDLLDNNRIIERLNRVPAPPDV
Briefly: Inhibition of human recombinant IKKe at 40 nM related to control ULK1.

Test [4] concerns the target Cyclin-dependent kinase 12 (Homo sapiens) (UniProt Q9NYV4). In words: Inhibition of human recombinant CRK7 at 40 nM in presence of ATP by radiometric assay relative to control.
Test [5] has as its target T2, Protein kinase C epsilon type (Homo sapiens) (UniProt Q02156).
T2 sequence (whole entry): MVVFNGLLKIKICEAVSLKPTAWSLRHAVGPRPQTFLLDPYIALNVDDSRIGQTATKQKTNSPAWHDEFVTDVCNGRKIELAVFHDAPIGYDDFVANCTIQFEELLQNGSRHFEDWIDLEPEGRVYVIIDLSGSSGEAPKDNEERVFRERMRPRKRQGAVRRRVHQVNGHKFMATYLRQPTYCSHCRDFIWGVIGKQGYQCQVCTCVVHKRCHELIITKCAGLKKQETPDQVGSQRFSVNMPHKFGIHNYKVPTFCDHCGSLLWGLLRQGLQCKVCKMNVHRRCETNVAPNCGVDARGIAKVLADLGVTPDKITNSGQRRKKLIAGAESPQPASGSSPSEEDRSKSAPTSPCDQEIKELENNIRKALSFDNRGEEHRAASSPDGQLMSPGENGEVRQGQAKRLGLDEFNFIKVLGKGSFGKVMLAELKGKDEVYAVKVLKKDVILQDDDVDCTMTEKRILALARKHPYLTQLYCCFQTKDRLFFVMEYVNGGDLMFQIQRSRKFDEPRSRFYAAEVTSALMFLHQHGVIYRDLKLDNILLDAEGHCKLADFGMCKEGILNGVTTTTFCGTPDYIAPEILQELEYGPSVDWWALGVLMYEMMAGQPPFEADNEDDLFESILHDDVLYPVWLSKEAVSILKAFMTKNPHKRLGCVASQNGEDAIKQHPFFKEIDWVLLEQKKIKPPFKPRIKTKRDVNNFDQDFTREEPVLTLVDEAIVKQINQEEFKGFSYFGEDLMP
In words: Inhibition of human recombinant PKCe at 40 nM in presence of ATP by radiometric assay relative to control.

The target of test [6] is Insulin receptor-related protein (Homo sapiens) (UniProt P14616). In words: Inhibition of human recombinant IRR at 500 nM related to control ULK1.
Chain of Insulin receptor-related protein (Homo sapiens) (P14616 27-742 limits assumed): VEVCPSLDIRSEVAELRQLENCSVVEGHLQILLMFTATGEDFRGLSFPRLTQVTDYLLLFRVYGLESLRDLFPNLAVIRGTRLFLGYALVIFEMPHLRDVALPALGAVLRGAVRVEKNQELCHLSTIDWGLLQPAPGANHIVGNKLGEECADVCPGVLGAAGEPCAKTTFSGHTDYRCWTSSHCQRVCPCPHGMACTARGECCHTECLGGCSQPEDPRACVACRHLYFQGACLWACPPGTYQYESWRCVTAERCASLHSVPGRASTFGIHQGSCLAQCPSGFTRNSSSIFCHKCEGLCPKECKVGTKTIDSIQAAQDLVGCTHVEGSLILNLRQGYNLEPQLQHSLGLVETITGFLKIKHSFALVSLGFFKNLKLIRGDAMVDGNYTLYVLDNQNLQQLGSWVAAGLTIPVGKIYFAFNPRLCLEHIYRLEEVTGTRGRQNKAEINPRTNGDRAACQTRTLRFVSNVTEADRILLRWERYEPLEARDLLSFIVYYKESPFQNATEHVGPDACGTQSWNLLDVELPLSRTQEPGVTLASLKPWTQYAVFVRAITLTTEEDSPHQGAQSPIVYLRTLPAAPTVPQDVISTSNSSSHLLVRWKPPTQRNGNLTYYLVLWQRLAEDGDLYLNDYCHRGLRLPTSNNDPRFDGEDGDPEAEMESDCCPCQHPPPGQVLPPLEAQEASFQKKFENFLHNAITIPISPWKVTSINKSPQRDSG
Chain of Insulin receptor-related protein (Homo sapiens) (P14616 747-1297 limits assumed): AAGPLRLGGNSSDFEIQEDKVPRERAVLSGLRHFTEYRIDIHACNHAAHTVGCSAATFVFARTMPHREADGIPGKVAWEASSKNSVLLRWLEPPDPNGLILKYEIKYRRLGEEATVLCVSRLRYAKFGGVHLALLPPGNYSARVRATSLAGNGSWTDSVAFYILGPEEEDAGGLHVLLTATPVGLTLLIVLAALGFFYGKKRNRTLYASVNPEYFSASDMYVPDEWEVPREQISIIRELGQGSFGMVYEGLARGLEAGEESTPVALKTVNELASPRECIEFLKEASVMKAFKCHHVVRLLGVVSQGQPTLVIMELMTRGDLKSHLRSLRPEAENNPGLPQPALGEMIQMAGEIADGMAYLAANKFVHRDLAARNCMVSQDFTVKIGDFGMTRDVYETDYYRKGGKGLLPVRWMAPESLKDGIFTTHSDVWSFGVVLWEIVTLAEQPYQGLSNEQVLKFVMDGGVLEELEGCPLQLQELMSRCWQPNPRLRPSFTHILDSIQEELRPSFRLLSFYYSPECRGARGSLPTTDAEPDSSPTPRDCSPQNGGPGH
In test [7] the target is Serine/threonine-protein kinase B-raf (Homo sapiens) (UniProt P15056). In words: Inhibition of human recombinant BRAF at 500 nM related to control ULK1.
In test [8] the target is Macrophage-stimulating protein receptor (Homo sapiens) (UniProt Q04912). Briefly: Inhibition of human recombinant RON at 500 nM in presence of ATP by radiometric assay relative to control.
Chain of Macrophage-stimulating protein receptor (Homo sapiens) (Q04912 25-304 limits assumed): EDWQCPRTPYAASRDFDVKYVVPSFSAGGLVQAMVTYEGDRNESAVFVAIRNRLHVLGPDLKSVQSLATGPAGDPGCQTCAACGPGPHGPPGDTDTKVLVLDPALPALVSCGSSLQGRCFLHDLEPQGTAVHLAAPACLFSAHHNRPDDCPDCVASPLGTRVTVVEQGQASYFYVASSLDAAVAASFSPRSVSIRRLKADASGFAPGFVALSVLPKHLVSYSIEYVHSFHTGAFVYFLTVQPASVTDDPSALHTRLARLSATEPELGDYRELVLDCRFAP
Chain of Macrophage-stimulating protein receptor (Homo sapiens) (Q04912 310-1400 limits assumed): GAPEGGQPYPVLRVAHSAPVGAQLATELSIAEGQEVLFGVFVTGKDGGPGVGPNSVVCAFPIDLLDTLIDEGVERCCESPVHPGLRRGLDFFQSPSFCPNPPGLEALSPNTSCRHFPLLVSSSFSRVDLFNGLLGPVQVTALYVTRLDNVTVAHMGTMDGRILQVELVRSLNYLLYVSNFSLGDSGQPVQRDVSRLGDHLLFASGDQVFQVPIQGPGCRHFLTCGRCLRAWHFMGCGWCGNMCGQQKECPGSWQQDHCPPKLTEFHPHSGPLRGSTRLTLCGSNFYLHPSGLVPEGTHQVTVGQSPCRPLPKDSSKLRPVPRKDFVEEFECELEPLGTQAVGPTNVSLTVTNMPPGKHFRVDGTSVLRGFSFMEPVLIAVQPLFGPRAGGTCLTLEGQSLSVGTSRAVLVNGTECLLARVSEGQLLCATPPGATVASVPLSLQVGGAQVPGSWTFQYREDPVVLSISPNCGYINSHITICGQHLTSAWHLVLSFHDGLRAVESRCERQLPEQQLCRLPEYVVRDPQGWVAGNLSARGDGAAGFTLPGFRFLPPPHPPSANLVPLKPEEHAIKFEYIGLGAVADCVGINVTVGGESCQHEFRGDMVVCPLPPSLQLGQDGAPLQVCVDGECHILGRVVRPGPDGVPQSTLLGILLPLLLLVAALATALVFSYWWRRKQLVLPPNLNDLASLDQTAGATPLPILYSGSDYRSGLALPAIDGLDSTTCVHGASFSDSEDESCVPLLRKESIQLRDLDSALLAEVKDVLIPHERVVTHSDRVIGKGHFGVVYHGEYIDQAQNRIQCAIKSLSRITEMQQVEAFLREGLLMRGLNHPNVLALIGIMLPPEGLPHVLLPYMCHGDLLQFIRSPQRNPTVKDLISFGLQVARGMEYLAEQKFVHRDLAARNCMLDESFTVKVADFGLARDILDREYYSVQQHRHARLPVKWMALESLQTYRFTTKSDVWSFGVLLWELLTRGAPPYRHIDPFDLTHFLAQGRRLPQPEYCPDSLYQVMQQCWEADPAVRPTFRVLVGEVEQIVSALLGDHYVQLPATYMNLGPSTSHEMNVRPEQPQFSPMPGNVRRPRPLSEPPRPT
In test [9] the target is NT-3 growth factor receptor (Homo sapiens) (UniProt Q16288). In words: Inhibition of human recombinant TRKC at 15 nM related to control ULK1.
The target in test [10] is Dual specificity protein kinase CLK3 (Homo sapiens) (UniProt P49761). Briefly: Inhibition of human recombinant CLK3 at 15 nM in presence of ATP by radiometric assay relative to control.
Chain of Dual specificity protein kinase CLK3 (Homo sapiens) (P49761 whole entry, looked up): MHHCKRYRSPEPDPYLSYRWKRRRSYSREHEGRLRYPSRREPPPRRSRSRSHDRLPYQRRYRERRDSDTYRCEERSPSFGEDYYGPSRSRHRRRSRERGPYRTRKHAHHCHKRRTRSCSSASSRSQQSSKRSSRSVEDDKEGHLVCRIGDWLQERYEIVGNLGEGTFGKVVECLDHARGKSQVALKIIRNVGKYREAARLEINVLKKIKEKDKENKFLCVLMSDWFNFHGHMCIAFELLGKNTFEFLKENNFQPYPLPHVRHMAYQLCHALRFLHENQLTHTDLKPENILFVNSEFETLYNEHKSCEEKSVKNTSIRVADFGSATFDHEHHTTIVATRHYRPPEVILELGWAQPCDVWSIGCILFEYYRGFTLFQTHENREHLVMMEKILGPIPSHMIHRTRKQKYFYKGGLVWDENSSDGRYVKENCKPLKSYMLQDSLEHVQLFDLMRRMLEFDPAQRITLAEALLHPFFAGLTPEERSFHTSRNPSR
Test [11] addresses T1, Inhibitor of nuclear factor kappa-B kinase subunit epsilon (Homo sapiens). In words: Inhibition of human recombinant IKKe at 15 nM in presence of ATP by radiometric assay relative to control.

Chain of Cyclin-dependent kinase 12 (Homo sapiens) (Q9NYV4 whole entry, looked up): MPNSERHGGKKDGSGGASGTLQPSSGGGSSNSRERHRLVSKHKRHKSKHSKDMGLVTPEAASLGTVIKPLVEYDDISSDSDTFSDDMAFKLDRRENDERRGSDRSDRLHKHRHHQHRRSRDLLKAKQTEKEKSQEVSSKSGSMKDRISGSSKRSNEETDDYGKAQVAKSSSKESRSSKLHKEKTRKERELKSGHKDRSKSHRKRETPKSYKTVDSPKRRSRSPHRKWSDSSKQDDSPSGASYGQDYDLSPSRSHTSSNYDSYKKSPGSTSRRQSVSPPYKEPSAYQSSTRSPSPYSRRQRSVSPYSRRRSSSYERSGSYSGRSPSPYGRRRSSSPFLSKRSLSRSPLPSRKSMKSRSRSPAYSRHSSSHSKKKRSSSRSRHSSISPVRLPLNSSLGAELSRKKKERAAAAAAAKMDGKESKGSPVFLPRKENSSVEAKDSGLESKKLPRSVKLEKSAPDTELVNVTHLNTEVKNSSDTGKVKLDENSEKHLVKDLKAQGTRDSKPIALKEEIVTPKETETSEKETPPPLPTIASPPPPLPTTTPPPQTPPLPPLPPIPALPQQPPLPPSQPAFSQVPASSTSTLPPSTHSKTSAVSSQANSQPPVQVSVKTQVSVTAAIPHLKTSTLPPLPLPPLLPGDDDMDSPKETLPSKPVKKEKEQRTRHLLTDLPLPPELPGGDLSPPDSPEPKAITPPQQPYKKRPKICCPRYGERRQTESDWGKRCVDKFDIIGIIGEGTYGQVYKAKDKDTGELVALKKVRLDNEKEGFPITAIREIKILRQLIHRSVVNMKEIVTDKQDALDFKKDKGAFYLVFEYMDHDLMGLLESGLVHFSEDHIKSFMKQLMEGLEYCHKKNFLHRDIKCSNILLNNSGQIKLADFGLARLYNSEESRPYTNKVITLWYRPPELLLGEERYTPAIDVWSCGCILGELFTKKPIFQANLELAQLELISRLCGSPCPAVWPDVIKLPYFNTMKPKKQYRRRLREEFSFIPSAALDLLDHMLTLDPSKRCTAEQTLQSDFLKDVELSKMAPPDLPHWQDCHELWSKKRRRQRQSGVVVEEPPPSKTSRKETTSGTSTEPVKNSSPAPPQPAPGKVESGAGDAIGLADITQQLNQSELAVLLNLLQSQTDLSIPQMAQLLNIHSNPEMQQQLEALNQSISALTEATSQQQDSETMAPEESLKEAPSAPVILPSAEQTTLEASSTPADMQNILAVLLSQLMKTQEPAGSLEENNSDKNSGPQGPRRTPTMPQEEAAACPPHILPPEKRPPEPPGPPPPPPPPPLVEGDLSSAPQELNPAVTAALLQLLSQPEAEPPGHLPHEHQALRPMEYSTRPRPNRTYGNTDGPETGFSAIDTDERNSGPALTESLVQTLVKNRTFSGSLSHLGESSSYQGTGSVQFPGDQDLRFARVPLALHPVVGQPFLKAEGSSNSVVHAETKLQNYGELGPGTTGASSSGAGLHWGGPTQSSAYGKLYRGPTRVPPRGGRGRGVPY

As to `O=C(N[C@@H](C1CC1)C(F)(F)F)c1cc(-c2cnn3cc(-c4ccc(F)cc4)cnc23)cs1`, the inhibition (usually the share of the control response that was lost under treatment) in [1] stood at 7%; in [2] it was 0%; in test [4] it was 7%; in test [5] it was 0%. Further, the fold change (FC) in test [3] came to 0.41.

As to `CNC(=O)c1ccccc1Oc1nc(Nc2cc(OC)c(OC)c(OC)c2)ncc1Br`, the results for the fold change (FC) in test [6] and in test [7] were 0.12 and 0.11, respectively. The inhibition in test [8] stood at 1%.

For `CC(C)[C@H](NC(=O)c1cc(-c2cnn3cc(-c4ccc(OCCN5CCCCC5)cc4)cnc23)cs1)C(F)(F)F`, the fold change (FC) in test [9] is 0. The inhibition in test [10] worked out at 1%; in [11], 75%.

(Values after ChEMBL document CHEMBL5653631, “A Potent and Selective ULK1 Inhibitor Suppresses Autophagy and Sensitizes Cancer Cells to Nutrient Stress” (iScience, 2018).)
